According to ChEMBL document CHEMBL2157986, “The multiobjective based design, synthesis and evaluation of the arylsulfonamide/amide derivatives of aryloxyethyl- and arylthioethyl- piperidines and pyrrolidines as a novel class of potent 5-HT₇ receptor antagonists” (Eur J Med Chem, 2012):

What was measured:
[1] = biological target: T1, 5-hydroxytryptamine receptor 1A (Homo sapiens, UniProt P08908); assay: Displacement of [3H]-8-OH-DPAT from human 5-HT1A receptor expressed in HEK293 cells after 1 hr; assay type: cell-based
T1 sequence (P08908 whole entry): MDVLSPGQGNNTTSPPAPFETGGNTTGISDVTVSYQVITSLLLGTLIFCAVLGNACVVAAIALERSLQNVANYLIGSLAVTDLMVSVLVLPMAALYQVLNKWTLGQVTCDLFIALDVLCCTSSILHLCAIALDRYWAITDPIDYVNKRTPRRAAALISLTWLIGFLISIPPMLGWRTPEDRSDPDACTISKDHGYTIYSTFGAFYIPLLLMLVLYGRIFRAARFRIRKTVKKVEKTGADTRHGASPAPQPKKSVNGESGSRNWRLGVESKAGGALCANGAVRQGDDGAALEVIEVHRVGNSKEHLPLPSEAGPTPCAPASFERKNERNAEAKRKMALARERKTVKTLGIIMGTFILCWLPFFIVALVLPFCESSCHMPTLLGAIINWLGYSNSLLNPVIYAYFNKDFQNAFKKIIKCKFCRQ
Procedure, shortened: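 Membranes from stably transfected HEK293 cells (human 5-HT1A), homogenized in 50 mM Tris–HCl, 0.1 mM EDTA, 4 mM MgCl2, 10 µM pargyline, 0.1% ascorbate; incubated 1 h at room temperature, then rapid filtration and radioactivity counting. Nonspecific binding with 10 µM 5-HT.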

Homo sapiens = species on record: Homo sapiens; assay: Selectivity ratio of Ki for human 5-HT1A receptor to Ki for human 5-HT7b receptor
[2] = biological target: 5-hydroxytryptamine receptor 7 (Homo sapiens, UniProt P34969); assay: Displacement of [3H]-5-CT from human 5-HT7b receptor expressed in HEK293 cells after 1 hr; assay type: cell-based
D(2) dopamine receptor = D(2) dopamine receptor (Homo sapiens, UniProt P14416); assay: Binding affinity to human dopamine D2L receptor expressed in HEK293 cells after 1 hr; assay type: cell-based
[3] = biological target: 5-hydroxytryptamine receptor 6 (Homo sapiens, UniProt P50406); assay: Displacement of [3H]-LSD from human 5-HT6 receptor expressed in HEK293 cells after 1 hr; assay type: cell-based
5-hydroxytryptamine receptor 6, sequence (P50406 whole entry): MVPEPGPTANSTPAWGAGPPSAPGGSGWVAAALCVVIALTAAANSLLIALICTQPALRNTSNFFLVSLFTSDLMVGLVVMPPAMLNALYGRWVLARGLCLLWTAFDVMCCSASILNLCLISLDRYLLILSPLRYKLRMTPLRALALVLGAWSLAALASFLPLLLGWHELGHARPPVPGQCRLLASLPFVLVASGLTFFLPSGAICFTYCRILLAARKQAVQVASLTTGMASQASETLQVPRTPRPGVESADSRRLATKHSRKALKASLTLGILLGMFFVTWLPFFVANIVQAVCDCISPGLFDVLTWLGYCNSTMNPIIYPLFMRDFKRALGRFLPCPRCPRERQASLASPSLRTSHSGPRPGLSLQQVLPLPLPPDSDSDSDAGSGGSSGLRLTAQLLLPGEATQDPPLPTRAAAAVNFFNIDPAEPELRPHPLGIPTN

D(2) dopamine receptor, sequence (P14416 whole entry): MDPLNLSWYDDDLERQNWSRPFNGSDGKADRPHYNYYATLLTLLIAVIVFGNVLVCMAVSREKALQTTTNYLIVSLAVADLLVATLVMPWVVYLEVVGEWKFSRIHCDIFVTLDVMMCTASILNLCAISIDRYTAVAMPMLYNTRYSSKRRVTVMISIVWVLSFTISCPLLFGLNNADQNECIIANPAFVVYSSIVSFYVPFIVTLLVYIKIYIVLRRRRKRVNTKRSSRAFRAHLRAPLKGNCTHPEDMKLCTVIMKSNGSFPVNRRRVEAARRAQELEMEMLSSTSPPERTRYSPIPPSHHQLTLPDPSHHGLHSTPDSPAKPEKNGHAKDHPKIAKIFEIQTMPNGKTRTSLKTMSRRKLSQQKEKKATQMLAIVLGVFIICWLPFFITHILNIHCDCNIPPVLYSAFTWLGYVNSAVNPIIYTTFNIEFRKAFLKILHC
5-hydroxytryptamine receptor 7, sequence (P34969 whole entry): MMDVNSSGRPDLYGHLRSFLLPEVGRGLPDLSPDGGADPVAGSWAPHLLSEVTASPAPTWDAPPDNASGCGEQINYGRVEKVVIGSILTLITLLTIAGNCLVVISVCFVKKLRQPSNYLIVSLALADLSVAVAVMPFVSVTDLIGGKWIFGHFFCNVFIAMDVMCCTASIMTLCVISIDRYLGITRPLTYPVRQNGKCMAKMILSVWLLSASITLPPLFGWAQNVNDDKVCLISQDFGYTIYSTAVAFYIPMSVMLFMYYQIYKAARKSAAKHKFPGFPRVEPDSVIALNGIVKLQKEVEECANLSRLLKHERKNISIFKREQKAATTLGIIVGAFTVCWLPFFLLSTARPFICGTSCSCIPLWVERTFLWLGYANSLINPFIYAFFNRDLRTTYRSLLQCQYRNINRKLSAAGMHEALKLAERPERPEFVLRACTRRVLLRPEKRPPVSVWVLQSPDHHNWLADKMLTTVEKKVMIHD

SMILES	Ki [1] [nM]	Ratio Ki (Homo sapiens)	Ki [2] [nM]	Ki (D(2) dopamine receptor) [nM]	Ki [3] [nM]
O=S(=O)(NC1CCN(CCOc2cccc(F)c2)C1)c1ccc(F)c(F)c1 (stereo not given)	230	< 1	293	523	951
CC(C)c1ccccc1OCCN1CCC(NC(=O)c2ccc3ccccc3n2)C1 (stereo not given)	30	< 1	178	79	1760
CSc1ccccc1OCCN1CCC(NS(=O)(=O)c2ccc(F)cc2)C1 (stereo not given)	10	1	11	41	357
O=S(=O)(NC1CCN(CCOc2cccc3c2CCCC3)C1)c1ccc(F)cc1 (stereo not given)	22	1	16	72	96
CSc1ccccc1OCCN1CCC(NS(=O)(=O)c2cccc(Cl)c2)C1 (stereo not given)	5	< 1	15	36	185
CC(C)c1ccccc1OCCN1CCC(NS(=O)(=O)c2cccc3cccnc23)C1 (stereo not given)	23	2	10	10	504
